Results as given in ChEMBL document CHEMBL5104225, “Synthesis and structure-activity relationship studies of N-terminal analogues of the lipopeptide antibiotics brevicidine and laterocidine” (RSC Med Chem, 2022).
≈ marks a conversion by molar mass, not a printed value. Bridge positions count the residues as written; N and C are the ends. Square brackets hold non-standard residues; d marks the D form. Peptide text beside a SMILES is read from it. * marks the point of attachment. ξ: configuration not given here. Octanoyl(7-Me) = CC(C)CCCCCC(=O)*; Palmitoyl = CCCCCCCCCCCCCCCC(=O)*; Hexanoyl(4ξ-Me) = CCC(C)CCC(=O)*; Myristoyl = CCCCCCCCCCCCCC(=O)*; Lauroyl = CCCCCCCCCCCC(=O)*; Decanoyl = CCCCCCCCCC(=O)*; dOrn = NCCC[C@@H](N)C(=O)O; Octanoyl = CCCCCCCC(=O)*; Orn = NCCC[C@H](N)C(=O)O; Hexanoyl = CCCCCC(=O)*; Butyryl = CCCC(=O)*

Columns and labels:
Type in all cases: functional
[1] = test system: Klebsiella pneumoniae; test: Antibacterial activity against Klebsiella pneumoniae ATCC 13883 assessed as inhibition of bacterial growth incubated for 18 hrs by CLSI protocol based method
Method in brief: (§1)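 Single colonies from blood agar (16 h, 37 °C) grown in TSB at 37 °C, 220 rpm to OD600 ~0.5, then diluted in MHB to 2×10^5 CFU/mL. Mixed with serial MHB dilutions of DMSO stocks in polypropylene plates, sealed, and incubated 18 h at 37 °C, 600 rpm. MIC was taken as the lowest concentration with no visible growth; three technical replicates.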

[2] = test system: Staphylococcus aureus; test: Antibacterial activity against Staphylococcus aureus USA300 assessed as inhibition of bacterial growth incubated for 18 hrs by CLSI protocol based method; method in brief: as §1
[3] = test system: Acinetobacter baumannii; test: Antibacterial activity against Acinetobacter baumannii ATCC 17961 assessed as inhibition of bacterial growth incubated for 18 hrs by CLSI protocol based method; method in brief: as §1
[4] = test system: Pseudomonas aeruginosa; test: Antibacterial activity against Pseudomonas aeruginosa PAO1 assessed as inhibition of bacterial growth incubated for 18 hrs by CLSI protocol based method; method in brief: as §1
[5] = test system: Escherichia coli; test: Antibacterial activity against Escherichia coli ATCC 25922 assessed as inhibition of bacterial growth incubated for 18 hrs by CLSI protocol based method
Method in brief: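 Broth microdilution MIC. Strain streaked from glycerol stock on sheep blood agar (16 h, 37 °C); a colony was grown in TSB at 37 °C, 220 rpm, to OD600 about 0.5. Cells were diluted in MHB to 2×10^5 CFU/mL and added 1:1 to serial dilutions in MHB in polypropylene plates.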

[6] = test system: Escherichia coli; test: Antibacterial activity against colistin-resistant Escherichia coli ATCC 25922 carrying MCR-1 gene assessed as inhibition of bacterial growth incubated for 18 hrs by CLSI protocol based method
Method in brief: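 Broth microdilution MIC. MCR-1 strain grown from glycerol stock in TSB with kanamycin (16 h, 37 °C, 220 rpm), diluted 100-fold in the same medium and grown to OD600 about 0.5. Cells were diluted in MHB to 2×10^5 CFU/mL and added 1:1 to serial dilutions in MHB. Incubated 18 h, 37 °C, 600 rpm; visual lowest no-growth concentration; three technical replicates.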

| Compound | MIC [1] | MIC [2] | MIC [3] | MIC [4] | MIC [5] | MIC [6] |
| --- | --- | --- | --- | --- | --- | --- |
| CCCCCC(=O)N[C@H](CO)C(=O)N[C@H](Cc1ccc(O)cc1)C(=O)N[C@H](Cc1c[nH]c2ccccc12)C(=O)N[C@H](CCCN)C(=O)N[C@@H](CCCN)C(=O)NCC(=O)N[C@H](CCCN)C(=O)N[C@@H](Cc1c[nH]c2ccccc12)C(=O)N[C@@H]1C(=O)N[C@@H]([C@@H](C)CC)C(=O)N[C@@H](CC(N)=O)C(=O)NCC(=O)NCC(=O)O[C@@H]1C (Hexanoyl-[dS][dY][dW][dOrn][Orn]G[dOrn]WTINGG; ester 9-C) | 8 µg/mL (≈ 5.12 µM) | > 32 µg/mL | 16 µg/mL (≈ 10.2 µM) | 4 µg/mL (≈ 2.56 µM) | 4 µg/mL (≈ 2.56 µM) | 8 µg/mL (≈ 5.12 µM) |
| CCCCCCCCCCCCCC(=O)N[C@H](CC(N)=O)C(=O)N[C@H](Cc1ccc(O)cc1)C(=O)N[C@H](Cc1c[nH]c2ccccc12)C(=O)N[C@H](CCCN)C(=O)N[C@@H](CCCN)C(=O)NCC(=O)N[C@H](CCCN)C(=O)N[C@@H](Cc1c[nH]c2ccccc12)C(=O)N[C@@H]1C(=O)N[C@@H]([C@@H](C)CC)C(=O)NCC(=O)N[C@@H](CO)C(=O)O[C@@H]1C (Myristoyl-[dN][dY][dW][dOrn][Orn]G[dOrn]WTIGS; ester 9-C) | 32 µg/mL (≈ 19.8 µM) | > 32 µg/mL | 4 µg/mL (≈ 2.47 µM) | 32 µg/mL (≈ 19.8 µM) | 16 µg/mL (≈ 9.89 µM) | 16 µg/mL (≈ 9.89 µM) |
| CCCCCCCC(=O)N[C@H](CC(N)=O)C(=O)N[C@H](Cc1ccc(O)cc1)C(=O)N[C@H](Cc1c[nH]c2ccccc12)C(=O)N[C@H](CCCN)C(=O)N[C@@H](CCCN)C(=O)NCC(=O)N[C@H](CCCN)C(=O)N[C@@H](Cc1c[nH]c2ccccc12)C(=O)N[C@@H]1C(=O)N[C@@H]([C@@H](C)CC)C(=O)NCC(=O)N[C@@H](CO)C(=O)O[C@@H]1C (Octanoyl-[dN][dY][dW][dOrn][Orn]G[dOrn]WTIGS; ester 9-C) | 16 µg/mL (≈ 10.4 µM) | > 32 µg/mL | 16 µg/mL (≈ 10.4 µM) | 8 µg/mL (≈ 5.22 µM) | 16 µg/mL (≈ 10.4 µM) | 16 µg/mL (≈ 10.4 µM) |
| CCCCCCCCCCCCCCCC(=O)N[C@H](CO)C(=O)N[C@H](Cc1ccc(O)cc1)C(=O)N[C@H](Cc1c[nH]c2ccccc12)C(=O)N[C@H](CCCN)C(=O)N[C@@H](CCCN)C(=O)NCC(=O)N[C@H](CCCN)C(=O)N[C@@H](Cc1c[nH]c2ccccc12)C(=O)N[C@@H]1C(=O)N[C@@H]([C@@H](C)CC)C(=O)N[C@@H](CC(N)=O)C(=O)NCC(=O)NCC(=O)O[C@@H]1C (Palmitoyl-[dS][dY][dW][dOrn][Orn]G[dOrn]WTINGG; ester 9-C) | > 32 µg/mL | 32 µg/mL (≈ 18.8 µM) | 4 µg/mL (≈ 2.35 µM) | 32 µg/mL (≈ 18.8 µM) | 32 µg/mL (≈ 18.8 µM) | 32 µg/mL (≈ 18.8 µM) |
| COLISTIN | 0.5 µg/mL | > 32 µg/mL | < 0.25 µg/mL | 4 µg/mL | 0.5 µg/mL | 8 µg/mL |
| CCCCCCCCCC(=O)N[C@H](CO)C(=O)N[C@H](Cc1ccc(O)cc1)C(=O)N[C@H](Cc1c[nH]c2ccccc12)C(=O)N[C@H](CCCN)C(=O)N[C@@H](CCCN)C(=O)NCC(=O)N[C@H](CCCN)C(=O)N[C@@H](Cc1c[nH]c2ccccc12)C(=O)N[C@@H]1C(=O)N[C@@H]([C@@H](C)CC)C(=O)N[C@@H](CC(N)=O)C(=O)NCC(=O)NCC(=O)O[C@@H]1C (Decanoyl-[dS][dY][dW][dOrn][Orn]G[dOrn]WTINGG; ester 9-C) | 2 µg/mL (≈ 1.24 µM) | > 32 µg/mL | 2 µg/mL (≈ 1.24 µM) | 2 µg/mL (≈ 1.24 µM) | 2 µg/mL (≈ 1.24 µM) | 2 µg/mL (≈ 1.24 µM) |
| CCCCCC(=O)N[C@H](CC(N)=O)C(=O)N[C@H](Cc1ccc(O)cc1)C(=O)N[C@H](Cc1c[nH]c2ccccc12)C(=O)N[C@H](CCCN)C(=O)N[C@@H](CCCN)C(=O)NCC(=O)N[C@H](CCCN)C(=O)N[C@@H](Cc1c[nH]c2ccccc12)C(=O)N[C@@H]1C(=O)N[C@@H]([C@@H](C)CC)C(=O)NCC(=O)N[C@@H](CO)C(=O)O[C@@H]1C (Hexanoyl-[dN][dY][dW][dOrn][Orn]G[dOrn]WTIGS; ester 9-C) | 4 µg/mL (≈ 2.66 µM) | > 32 µg/mL | 16 µg/mL (≈ 10.6 µM) | > 32 µg/mL | 8 µg/mL (≈ 5.31 µM) | 8 µg/mL (≈ 5.31 µM) |
| CCCC(=O)N[C@H](CO)C(=O)N[C@H](Cc1ccc(O)cc1)C(=O)N[C@H](Cc1c[nH]c2ccccc12)C(=O)N[C@H](CCCN)C(=O)N[C@@H](CCCN)C(=O)NCC(=O)N[C@H](CCCN)C(=O)N[C@@H](Cc1c[nH]c2ccccc12)C(=O)N[C@@H]1C(=O)N[C@@H]([C@@H](C)CC)C(=O)N[C@@H](CC(N)=O)C(=O)NCC(=O)NCC(=O)O[C@@H]1C (Butyryl-[dS][dY][dW][dOrn][Orn]G[dOrn]WTINGG; ester 9-C) | 32 µg/mL (≈ 20.9 µM) | > 32 µg/mL | > 32 µg/mL | 8 µg/mL (≈ 5.21 µM) | 16 µg/mL (≈ 10.4 µM) | 32 µg/mL (≈ 20.9 µM) |
| CCC(C)CCC(=O)N[C@H](CC(N)=O)C(=O)N[C@H](Cc1ccc(O)cc1)C(=O)N[C@H](Cc1c[nH]c2ccccc12)C(=O)N[C@H](CCCN)C(=O)N[C@@H](CCCN)C(=O)NCC(=O)N[C@H](CCCN)C(=O)N[C@@H](Cc1c[nH]c2ccccc12)C(=O)N[C@@H]1C(=O)N[C@@H]([C@@H](C)CC)C(=O)NCC(=O)N[C@@H](CO)C(=O)O[C@@H]1C (stereo partly drawn) ({Hexanoyl(4ξ-Me)}-[dN][dY][dW][dOrn][Orn]G[dOrn]WTIGS; ester 9-C) | 2 µg/mL (≈ 1.32 µM) | > 32 µg/mL | 4 µg/mL (≈ 2.63 µM) | 8 µg/mL (≈ 5.26 µM) | 4 µg/mL (≈ 2.63 µM) | 4 µg/mL (≈ 2.63 µM) |
| CCCC(=O)N[C@H](CC(N)=O)C(=O)N[C@H](Cc1ccc(O)cc1)C(=O)N[C@H](Cc1c[nH]c2ccccc12)C(=O)N[C@H](CCCN)C(=O)N[C@@H](CCCN)C(=O)NCC(=O)N[C@H](CCCN)C(=O)N[C@@H](Cc1c[nH]c2ccccc12)C(=O)N[C@@H]1C(=O)N[C@@H]([C@@H](C)CC)C(=O)NCC(=O)N[C@@H](CO)C(=O)O[C@@H]1C (Butyryl-[dN][dY][dW][dOrn][Orn]G[dOrn]WTIGS; ester 9-C) | 8 µg/mL (≈ 5.41 µM) | > 32 µg/mL | 32 µg/mL (≈ 21.7 µM) | 16 µg/mL (≈ 10.8 µM) | 32 µg/mL (≈ 21.7 µM) | 32 µg/mL (≈ 21.7 µM) |
| CC[C@H](C)[C@@H]1NC(=O)[C@@H](NC(=O)[C@H](Cc2c[nH]c3ccccc23)NC(=O)[C@@H](CCCN)NC(=O)CNC(=O)[C@H](CCCN)NC(=O)[C@@H](CCCN)NC(=O)[C@@H](Cc2c[nH]c3ccccc23)NC(=O)[C@@H](Cc2ccc(O)cc2)NC(=O)[C@@H](CO)NC(=O)CCCCCC(C)C)[C@@H](C)OC(=O)CNC(=O)CNC(=O)[C@H](CC(N)=O)NC1=O ({Octanoyl(7-Me)}-[dS][dY][dW][dOrn][Orn]G[dOrn]WTINGG; ester 9-C) | 2 µg/mL (≈ 1.25 µM) | > 32 µg/mL | 2 µg/mL (≈ 1.25 µM) | 4 µg/mL (≈ 2.49 µM) | 2 µg/mL (≈ 1.25 µM) | 2 µg/mL (≈ 1.25 µM) |
| CCCCCCCCCC(=O)N[C@H](CC(N)=O)C(=O)N[C@H](Cc1ccc(O)cc1)C(=O)N[C@H](Cc1c[nH]c2ccccc12)C(=O)N[C@H](CCCN)C(=O)N[C@@H](CCCN)C(=O)NCC(=O)N[C@H](CCCN)C(=O)N[C@@H](Cc1c[nH]c2ccccc12)C(=O)N[C@@H]1C(=O)N[C@@H]([C@@H](C)CC)C(=O)NCC(=O)N[C@@H](CO)C(=O)O[C@@H]1C (Decanoyl-[dN][dY][dW][dOrn][Orn]G[dOrn]WTIGS; ester 9-C) | 4 µg/mL (≈ 2.56 µM) | 32 µg/mL (≈ 20.5 µM) | 4 µg/mL (≈ 2.56 µM) | 8 µg/mL (≈ 5.12 µM) | 4 µg/mL (≈ 2.56 µM) | 4 µg/mL (≈ 2.56 µM) |
| CCCCCCCCCCCC(=O)N[C@H](CC(N)=O)C(=O)N[C@H](Cc1ccc(O)cc1)C(=O)N[C@H](Cc1c[nH]c2ccccc12)C(=O)N[C@H](CCCN)C(=O)N[C@@H](CCCN)C(=O)NCC(=O)N[C@H](CCCN)C(=O)N[C@@H](Cc1c[nH]c2ccccc12)C(=O)N[C@@H]1C(=O)N[C@@H]([C@@H](C)CC)C(=O)NCC(=O)N[C@@H](CO)C(=O)O[C@@H]1C (Lauroyl-[dN][dY][dW][dOrn][Orn]G[dOrn]WTIGS; ester 9-C) | 8 µg/mL (≈ 5.03 µM) | 32 µg/mL (≈ 20.1 µM) | 4 µg/mL (≈ 2.52 µM) | 16 µg/mL (≈ 10.1 µM) | 8 µg/mL (≈ 5.03 µM) | 8 µg/mL (≈ 5.03 µM) |
